Most compounds without a hit are left out; they make up all but 2.9% or so of the library.
Dynein transport: dynein cargo transport inhibition | 3617.4 mouse cells, GR-EGFP nuclear translocation imaging; test concentration mostly 20 µM; stimulated with dexamethasone, 1 µM; hits give low values | z-score, hits read low | 0.47% of 220,000 active | AID 1381;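 active = plate z-score of nuclear minus cytoplasmic receptor signal below a set negative limit, without overly bright fluorescence or cell loss, cut at about -3.5 in these data, passing the limit was not always enough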;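 note: z-score of nuclear minus cytoplasmic ring GR-EGFP intensity difference per well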
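Buffer or medium – tet-free medium with charcoal-stripped serum · Signal – automated 10x imaging of fixed Hoechst-stained cells · Also added – dexamethasone agonist, 1.0 µM final, for 30 min · Incubation – induction 48 h, compound 1 h, agonist 30 min · Read-out – GR-EGFP nuclear translocation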
ATG4B inhibitor: blocks human ATG4B protease cleavage of LC3 substrate; Q9Y4P1; ATG4B cleavage of LC3-PLA2, NBD-HPC fluorescence, 1 h; inhibition, % at 8.33 µM; 0.51% of 340,000 active; in the data active = inhibition above about 40%
Beta2AR agonist: activates human beta-2 adrenergic receptor causing internalization | Am2.2-beta2AR cells, FAP receptor internalization, flow cytometry | P07550 | 0.43% of 340,000 active | response, % (no concentration beside the values);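 active = response above a set limit, near 3 SD of response in nonfluorescent compounds, cut at about 42% in these data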
MEKK3 PB1 HTS: modulators (inhibitors or enhancers) of MEK5 binding to human MEKK3 PB1 domain. bead-based flow cytometry, Alexa488-MEK5 binding to MEKK3; actives lie on both sides; 0 = blocked by unlabeled MEK5, 100 = vehicle. binding response (% of control), % at 10 µM. 1.4% of 290,000 active. AID 1529;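 active = binding response more than 3 SD above or below the average of its plate-row segment, actives on both sides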;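 note: Alexa488 bead fluorescence after subtracting the streptavidin-only scavenger bead signal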
Target sequence (Q99759 whole entry, looked up, the tested form may be a part): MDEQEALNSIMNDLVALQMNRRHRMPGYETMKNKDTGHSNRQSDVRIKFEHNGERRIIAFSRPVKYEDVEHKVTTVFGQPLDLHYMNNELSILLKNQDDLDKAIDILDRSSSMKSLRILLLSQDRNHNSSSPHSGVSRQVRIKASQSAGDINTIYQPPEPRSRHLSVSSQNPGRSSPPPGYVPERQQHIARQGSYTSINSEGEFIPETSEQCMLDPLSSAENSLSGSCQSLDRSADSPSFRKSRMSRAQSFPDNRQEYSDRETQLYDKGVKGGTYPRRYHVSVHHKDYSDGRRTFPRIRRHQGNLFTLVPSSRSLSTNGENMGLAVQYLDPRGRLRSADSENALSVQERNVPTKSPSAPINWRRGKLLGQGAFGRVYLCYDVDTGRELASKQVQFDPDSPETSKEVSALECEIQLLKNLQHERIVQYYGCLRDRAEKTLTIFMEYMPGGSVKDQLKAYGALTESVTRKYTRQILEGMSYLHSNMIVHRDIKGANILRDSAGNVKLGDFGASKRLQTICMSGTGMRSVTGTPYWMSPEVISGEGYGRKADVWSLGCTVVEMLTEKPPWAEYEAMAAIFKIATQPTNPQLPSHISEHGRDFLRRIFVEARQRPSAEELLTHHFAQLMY
MEKK2wt PB1 HTS: raises or lowers MEK5 binding to wildtype human MEKK2 PB1 domain. AID 1531. 1.1% of 290,000 active. bead flow cytometry, Alexa488-MEK5 binding to MEKK2 WT; actives lie on both sides. binding response (% of control), % at 10 µM; in the data active = binding response below about 67% or above about 130%
MEKK2 mut-MEK5: signal of MEK5 binding to mutant human MEKK2 PB1 domain | 0.35% of 290,000 active | bead flow cytometry, Alexa488-MEK5 binding to MEKK2 mutant | percent response, % at 10 µM; in the data active = percent response above about 24%, passing the limit was not always enough
MEKK2wt confirm: raises or lowers MEK5 binding to wildtype human MEKK2, retest | bead flow cytometry, Alexa488-MEK5 binding to MEKK2 WT; actives lie on both sides | 2.4% of 5,900 active | binding response (% of control), % at 10 µM | shares compounds with MEKK3 PB1 HTS; in the data active = binding response below about 16% or above about 210%; inactive = in between
MEKK2mut confirm: signal of MEK5 binding to mutant human MEKK2, retest | percent response, % at 10 µM | 2% of 5,900 active | shares compounds with MEKK3 PB1 HTS | bead flow cytometry, Alexa488-MEK5 binding to MEKK2 mutant; in the data active = percent response mostly above about 71%, no sharp cut-off; inactive = mostly below about 38%;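 note: higher means compound restores mutant binding toward wildtype level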
MEKK3 confirm: confirmation of inhibitors of MEK5 binding to human MEKK3; bead flow cytometry, Alexa488-MEK5 binding to MEKK3; hits give low values; shares compounds with MEKK3 PB1 HTS; 1.8% of 5,900 active; binding response (% of control), % at 10 µM;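 active = binding response below 72% of control, or above a set upper limit, though filed actives all read lower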;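 note: 100% = DMSO only wells and 0% = binding blocked by excess unlabeled MEK5; lower values mean stronger disruption of MEK5 binding to MEKK3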
* = called active by the depositor; [ ] = dose if it differs, or a comment.

`CCCN(CC(=O)Nc1ccccc1C)C(=O)/C=C/c1cccs1` gave Dynein transport 0.73, ATG4B inhibitor -3, Beta2AR agonist -6, MEKK3 PB1 HTS 140*, MEKK2wt PB1 HTS 108, MEKK2 mut-MEK5 1, MEKK2wt confirm 94, MEKK2mut confirm 0 and MEKK3 confirm 99.
`CCn1c(SCC(=O)N/N=C/c2cccs2)nc2ccccc21` gave Dynein transport 1.2, ATG4B inhibitor -18, Beta2AR agonist -9, MEKK3 PB1 HTS 144*, MEKK2wt PB1 HTS 104, MEKK2 mut-MEK5 1, MEKK2wt confirm 100, MEKK2mut confirm -3 and MEKK3 confirm 103.
For COc1ccc(C2=NN(C(=O)CSc3nc(=O)n4cccc(C)c4n3)C(c3ccc(C)cc3)C2)cc1 (stereo unspecified) the results were ATG4B inhibitor 4 and Beta2AR agonist 4.
For O=C(OCC(=O)N1CCN(Cc2ccccc2)CC1)c1ccc(Cl)cc1 the results were Dynein transport 0.51, ATG4B inhibitor -5, Beta2AR agonist -3, MEKK3 PB1 HTS 4.0*[inhibitor], MEKK2wt PB1 HTS 6.0*[inhibitor], MEKK2 mut-MEK5 -42, MEKK2wt confirm 99, MEKK2mut confirm -3 and MEKK3 confirm 98.
For Cc1c(C#N)c(N=CN(C)C)c(C(=O)c2ccccc2)n1-c1ccc(Br)cc1 the results were Dynein transport -0.6, ATG4B inhibitor -2, Beta2AR agonist -9, MEKK3 PB1 HTS 92, MEKK2wt PB1 HTS 93 and MEKK2 mut-MEK5 -2.
Screening COc1ccccc1-n1c(CNC(=O)c2ccc(S(=O)(=O)N3CCCCC3)cc2)n[nH]c1=S returned ATG4B inhibitor -2, Beta2AR agonist 10, MEKK3 PB1 HTS 102, MEKK2wt PB1 HTS 101 and MEKK2 mut-MEK5 0.
COc1ccccc1NC(=O)c1ccc(NC(=O)CN(C)Cc2ccccc2F)cc1 was read as Dynein transport 3.3, ATG4B inhibitor 7, Beta2AR agonist -4, MEKK3 PB1 HTS 102, MEKK2wt PB1 HTS 97 and MEKK2 mut-MEK5 -3.
`CN(C)CCCN(C(=O)COc1ccccc1)c1nc2ccc(Cl)cc2s1` gave Dynein transport 0.91, ATG4B inhibitor -8, Beta2AR agonist 29, MEKK3 PB1 HTS 105, MEKK2wt PB1 HTS 167*, MEKK2 mut-MEK5 32, MEKK2wt confirm 154, MEKK2mut confirm 20 and MEKK3 confirm 106.
COc1ccc(NC(=O)/C(C#N)=C/c2cc(C)n(-c3ccc(N4CCOCC4)c([N+](=O)[O-])c3)c2C)cc1 was read as Dynein transport -0.17, ATG4B inhibitor 5, Beta2AR agonist 9, MEKK3 PB1 HTS 132*, MEKK2wt PB1 HTS 102, MEKK2 mut-MEK5 0, MEKK2wt confirm 102, MEKK2mut confirm 3 and MEKK3 confirm 106.
For Cc1ccc(-n2c([S-])c(C(=O)Nc3ccc(OC(F)F)cc3)[n+]3ccc(C(=O)NCCO)cc23)cc1C the results were Dynein transport -0.2, ATG4B inhibitor 4, Beta2AR agonist 19, MEKK3 PB1 HTS 86, MEKK2wt PB1 HTS 63*[inhibitor], MEKK2 mut-MEK5 -10, MEKK2wt confirm 84, MEKK2mut confirm -9 and MEKK3 confirm 99.
`Cn1nnnc1SCC(=O)NC1CCCCC1` gave Dynein transport 1.4, ATG4B inhibitor -12, Beta2AR agonist 8, MEKK3 PB1 HTS 89, MEKK2wt PB1 HTS 94 and MEKK2 mut-MEK5 -9.
NC(=O)c1ccc(NC(=O)COC(=O)CC(NC(=O)c2ccccc2Cl)c2ccccc2)cc1 (stereo unspecified) was read as Dynein transport 0.0094, ATG4B inhibitor -10, Beta2AR agonist -9, MEKK3 PB1 HTS 102, MEKK2wt PB1 HTS 102 and MEKK2 mut-MEK5 0.
For O=c1c(/C=C(\O)c2ccc(F)cc2)nc2ccccc2n1-c1ccccc1 the results were Dynein transport -0.36, ATG4B inhibitor -21, Beta2AR agonist inactive, MEKK3 PB1 HTS 83, MEKK2wt PB1 HTS 45*[inhibitor], MEKK2 mut-MEK5 1, MEKK2wt confirm 66, MEKK2mut confirm -21 and MEKK3 confirm 94.
CCOC(=O)C(=O)Nc1ccc(S(=O)(=O)Nc2nccs2)cc1 was read as ATG4B inhibitor 5, Beta2AR agonist -1, MEKK3 PB1 HTS 99, MEKK2wt PB1 HTS 104 and MEKK2 mut-MEK5 5.
`O=S(=O)(c1ccc(F)cc1)N1CCN(c2ncccn2)CC1` gave Dynein transport -0.82, ATG4B inhibitor -1, Beta2AR agonist -1, MEKK3 PB1 HTS 134*, MEKK2wt PB1 HTS 118, MEKK2 mut-MEK5 28, MEKK2wt confirm 108, MEKK2mut confirm 10 and MEKK3 confirm 109.
CC(=O)Nc1ccc(S(=O)(=O)N(C#N)c2nc(C)cc(C)n2)cc1 was read as ATG4B inhibitor -1, Beta2AR agonist -6, MEKK3 PB1 HTS 108, MEKK2wt PB1 HTS 102 and MEKK2 mut-MEK5 3.
`Nc1nc2ccccc2n1C(=O)c1ccc(F)cc1` gave Dynein transport 1.1, ATG4B inhibitor -6, Beta2AR agonist 3, MEKK3 PB1 HTS 98, MEKK2wt PB1 HTS 96 and MEKK2 mut-MEK5 -8.
Cc1cc(C)nc(SCCC(=O)N2CCOCC2)n1 was read as Dynein transport 0.34, ATG4B inhibitor -4, Beta2AR agonist -9, MEKK3 PB1 HTS 123*, MEKK2wt PB1 HTS 123, MEKK2 mut-MEK5 11, MEKK2wt confirm 99, MEKK2mut confirm -1 and MEKK3 confirm 100.
`CCOC(=O)c1c(NC(=O)Cc2ccccc2)sc2c1CC(C)(C)NC2(C)C` gave ATG4B inhibitor -10, Beta2AR agonist 5, MEKK3 PB1 HTS 104, MEKK2wt PB1 HTS 120 and MEKK2 mut-MEK5 6.
`CC(C)OCCCNC(=O)CCN1C(=O)COc2ccccc21` gave Dynein transport -0.61, ATG4B inhibitor 6, Beta2AR agonist -10, MEKK3 PB1 HTS 1.0*[inhibitor], MEKK2wt PB1 HTS -2.0*[inhibitor], MEKK2 mut-MEK5 -20, MEKK2wt confirm 108, MEKK2mut confirm 6 and MEKK3 confirm 106.
For COC(=O)[C@H]1C[C@H]2[C@@H]3CC[C@H]4C[C@@H](OC)CC[C@]4(C)[C@H]3CC[C@]2(C)[C@@]2(CCCO2)O1 the results were ATG4B inhibitor -1 and Beta2AR agonist 8.
